In assay [1] the test system is Rattus norvegicus. Put plainly: Compound was tested by carrageenan-induced paw edema for percent change in paw volume of control sham operated rats at 50 mg/kg; the %change is Not statistically significant. Format: functional. In a few lines:
(§1)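 Normal, adrenalectomized or sham-operated Lewis rats were dosed po in 0.5% tragacanth, hydrated. 1 h later paw volume was read, then […] of 1% carrageenan in 0.9% saline was injected into the right hindpaw plantar surface. Volume was re-read at 3 h. Percent change, treated vs control; Student's t test.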

Assay [2] concerns Rattus norvegicus. The assay can be described thus: The compound was tested for percent change in nonimmune L3 inflammatory lesions in rat adjuvant-induced arthritis at 50 mg/kg; the %change is Not statistically significant. The assay is classed as functional. In a few lines:
(§2)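 Male Wistar rats received 0.75 mg M. butyricum in paraffin oil intradermally into the left hindpaw. Compounds were given daily po in 0.5% tragacanth from the injection day for 17 days, skipping days 4, 5, 11 and 12. Leg volumes were read by mercury displacement: left leg on day 3, both legs on day 16. Eight treated rats vs 16 vehicle controls; Student's t test. ED25 is the dose giving a 25% volume decrease, from at least three doses, with 95% limits by Fieller's theorem.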

Assay [3] has as its system Rattus norvegicus. Put plainly: The compound was tested for percent change in immune R16 inflammatory lesions in rat adjuvant-induced arthritis at 50 mg/kg. Format: functional. In a few lines:
as §2

The species entered for assay [4] is Mus musculus. Put plainly: Immunoregulatory activity against oxazolone induced mouse contact sensitivity was evaluated as percent change. The assay is classed as functional. In a few lines:
(§3)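 Male C57B1/6 mice were sensitized with 0.1 mL of 5% oxazolone in absolute ethanol on the clipped abdomen. At 45 h the left hind leg was challenged with 5% oxazolone. Compound was given po in 0.5% tragacanth. Edema was read plethysmographically 24 h later as left minus right leg volume. Six mice vs eight controls; Student's t test.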

Assay [5] deals with Rattus norvegicus. The assay can be described thus: The compound was tested for percent change in nonimmune L16 inflammatory lesions in rat adjuvant-induced arthritis at 50 mg/kg. The assay is classed as functional. In a few lines: as §2
Assay [6] deals with Rattus norvegicus. The assay can be described thus: The compound was tested for percent change in nonimmune L3 inflammatory lesions in rat adjuvant-induced arthritis at 50 mg/kg. The assay is classed as functional. In a few lines:
as §2

The subject of assay [7] is Mus musculus. Put plainly: Immunoregulatory activity against oxazolone induced mouse contact sensitivity was evaluated as percent change at a dose of 10 mg/kg. Format: functional. In a few lines: as §3
Assay [8] deals with Rattus norvegicus. Put plainly: Compound was tested by carrageenan -induced paw edema for percent change in paw volume on treated vs. control adrenalectomized rats. The assay is classed as functional. In a few lines:
as §1
For orientation: In the carrageenan paw model, swelling and tenderness develop within hours.

Assay [9] deals with Rattus norvegicus. The assay can be described thus: Compound was tested by carrageenan -induced paw edema for percent change in paw volume of control sham operated rats. Format: functional. In a few lines:
as §1

For assay [10], the species on record is Rattus norvegicus. The assay can be described thus: Inhibition of immune R16 inflammatory lesions was measured.; activity value ranges from 0.17 - 1.73. The assay is classed as functional. In a few lines:
as §2

For assay [11], the species on record is Rattus norvegicus. Put plainly: Inhibition of secondary nonimmune L16 inflammatory lesions was measured; activity value ranges from 0.19 - 0.79. Format: functional. In a few lines:
as §2

Assay [12] concerns Mus musculus. Put plainly: Change in paw edema in oxazolone -induced arthritic mice at 5 mg/kg.
The species named for assay [13] is Rattus norvegicus. The assay can be described thus: Inhibition of primary nonimmune L3 inflammatory lesions was measured. Format: functional. In a few lines:
as §2

Assay [14] concerns Mus musculus. Put plainly: Change in paw edema in methotrexate-suppressed oxazolone -induced contact sensitivity in mice at 5 mg/kg; % change was not statistically significant. Format: functional.
Assay [15] concerns Rattus norvegicus. Put plainly: The compound was tested for percent change in nonimmune L3 inflammatory lesions in rat adjuvant-induced arthritis at 50 mg/kg; the % change was not statistically significant. Format: functional. In a few lines: as §2
The species entered for assay [16] is Mus musculus. Put plainly: Immunoregulatory activity against oxazolone induced mouse contact sensitivity was evaluated as percent change; the % change was not statistically significant. The assay is classed as functional, organism-based. In a few lines: as §3
Assay [17] has as its system Rattus norvegicus. Put plainly: The compound was tested for percent change in immune R16 inflammatory lesions in rat adjuvant-induced arthritis at 50 mg/kg; the % change was not statistically significant. Format: functional. In a few lines:
as §2

Assay [18] relates to Rattus norvegicus. Put plainly: Compound was tested by carrageenan -induced paw edema for percent change in paw volume of control sham operated rats at 50 mg/kg. Format: functional. In a few lines:
as §1

In assay [19] the test system is Rattus norvegicus. The assay can be described thus: Percent change in nonimmune L3 inflammatory lesions in rat adjuvant-induced arthritis at 50 mg/kg. Format: functional. In a few lines: as §2
For assay [20], the species on record is Mus musculus. Put plainly: Immunoregulatory activity against mouse contact sensitivity was evaluated as percent change. The assay is classed as functional. In a few lines:
as §3

The subject of assay [21] is Rattus norvegicus. Put plainly: Percent change in immune R16 inflammatory lesions in rat adjuvant-induced arthritis at 50 mg/kg. The assay is classed as functional. In a few lines:
as §2

The test system of assay [22] is Rattus norvegicus. Put plainly: Percent change in nonimmune L16 inflammatory lesions in rat adjuvant-induced arthritis at 50 mg/kg. Format: functional. In a few lines:
as §2

For assay [23], the system named is Rattus norvegicus. The assay can be described thus: The compound was tested for percent change in immune R16 inflammatory lesions in rat adjuvant-induced arthritis at 50 mg/kg; the %change is Not statistically significant. The assay is classed as functional. In a few lines:
as §2

The test system of assay [24] is Rattus norvegicus. The assay can be described thus: The compound was tested for percent change in nonimmune L16 inflammatory lesions in rat adjuvant-induced arthritis at 50 mg/kg; the %change is Not statistically significant. Format: functional. In a few lines:
as §2

The species entered for assay [25] is Rattus norvegicus. Put plainly: Inhibition of primary nonimmune, L3 inflammatory lesions was measured. Format: functional. In a few lines: as §2
The subject of assay [26] is Rattus norvegicus. Put plainly: Compound was tested by carrageenan -induced paw edema for percent change in paw volume of control in adrenalectomized operated rats at 50 mg/kg. Format: functional. In a few lines:
as §1

Assay [27] is filed under the species Rattus norvegicus. The assay can be described thus: Inhibition of secondary nonimmune, L16 inflammatory lesions was measured. The assay is classed as functional. In a few lines:
as §2

The subject of assay [28] is Rattus norvegicus. The assay can be described thus: Change in 7S hemagglutinination titers in adjuvant-induced arthritic rats at 50 mg/kg. The assay is classed as functional.
Assay [29] deals with Rattus norvegicus. The assay can be described thus: Change in 19S hemagglutinination titers in adjuvant-induced arthritic rats at 50 mg/kg. The assay is classed as functional.
For assay [30], the species on record is Rattus norvegicus. Put plainly: Inhibition of immune, R16 inflammatory lesions was measured. The assay is classed as functional. In a few lines:
as §2

Assay [31] deals with Mus musculus. Put plainly: Change in paw edema in oxazolone -induced arthritic mice at 50 mg/kg.
Assay [32] has as its system Mus musculus. The assay can be described thus: Change in paw edema in methotrexate-suppressed oxazolone -induced contact sensitivity in mice at 50 mg/kg. The assay is classed as functional.
The species entered for assay [33] is Rattus norvegicus. The assay can be described thus: animal or person.
Assay [34] is filed under the species Rattus norvegicus. Put plainly: animal or person. This is another data set of the same source.
The species entered for assay [35] is Rattus norvegicus. Put plainly: animal or person. This is another data set of the same source.
The test system of assay [36] is Rattus norvegicus. Put plainly: Compound was tested by carrageenan -induced paw edema for percent change in paw volume of control sham operated rats at 50 mg/kg; the % change was Not statistically significant. The assay is classed as functional. In a few lines:
as §1

Assay [37] is filed under the species Mus musculus. Put plainly: Immunoregulatory activity against oxazolone induced mouse contact sensitivity was evaluated as percent change; the % change in Not statistically Significant. The assay is classed as functional. In a few lines:
as §3

Assay [38] has as its system Rattus norvegicus. The assay can be described thus: The compound was tested for percent change in immune R16 inflammatory lesions in rat adjuvant-induced arthritis at 50 mg/kg; the % change was Not Significant. The assay is classed as functional. In a few lines:
as §2

The subject of assay [39] is Rattus norvegicus. The assay can be described thus: Compound was tested by carrageenan -induced paw edema for percent change in paw volume of control sham operated rats at 100 mg/kg. The assay is classed as functional. In a few lines:
as §1

Regarding `O=S1(=O)CCn2c1nc(-c1ccc(F)cc1)c2-c1ccc(F)cc1`, the Change is 3% in [1]; -6% in assay [2]; -34% in assay [3]; 20% in [4]; -17% in [5].
Turning to `COc1ccc(-c2nc3n(c2-c2ccc(OC)cc2)CC[S+]3[O-])cc1` (stereo not given), the Change is -32% in [3], -24% in assay [6], -29% in assay [5] and 76% in assay [7].
For the compound `COc1ccc(-c2nc(C(F)(F)F)[nH]c2-c2ccc(OC)cc2)cc1` [FLUMIZOLE], the Change is listed as -47% in assay [8], -48% in [9], -28% in assay [12] and 3% in assay [14]. Also, the ED25 is 0.78 mg/kg in assay [10], 0.45 mg/kg in [11] and 11 mg/kg in assay [13].
Take `COc1ccc(-c2nc3sccn3c2-c2ccc(OC)cc2)cc1`: the Change was -6% in assay [15], “Not significant” in assay [16], 0% in assay [17] and -9% in [5].
Take `CSc1ccc(-c2nc3n(c2-c2ccc(SC)cc2)CCS3)cc1`: the Change in assay [18] is -33%; in [19], -25%; in [20], 73%; in assay [21] it was -38%; in assay [22], -36%.
On to `COc1cccc(-c2nc3n(c2-c2cccc(OC)c2)CC[S+]3[O-])c1` (stereo not given), for which the Change is reported as 7% in [23], 4% in assay [2], 9% in assay [24] and 59% in [4].
As to `COc1ccc(-c2nc3n(c2-c2ccc(OC)cc2)CCS3)cc1`, the Change is -63% in [18]; -58% in [26]; -24% in assay [19]; -3.7% in assay [28]; 211% in assay [20]; 1.2% in assay [29]. Moreover, the Change in assay [21] was -21%; in assay [22], -34%; in assay [31], 211%; in [32], 156%. The ED25 in assay [25] was determined as 32.9 mg/kg; in assay [27], 18.7 mg/kg; in assay [30], 24.4 mg/kg.
With `c1ccc([C@H]2CN3CCSC3=N2)cc1` [LEVAMISOLE], the ED25 in assay [33] is 44.4 mg/kg; in assay [34], 127 mg/kg; in [35] it was 73.4 mg/kg.
With `C[S+]([O-])c1ccc(-c2nc3n(c2-c2ccc([S+](C)[O-])cc2)CC[S+]3[O-])cc1` (stereo not given), the Change in [3] is recorded as -47%; in assay [36], 10%; in assay [37], 38%; in assay [6], -27%; in [5], -44%.
`COc1ccc(-c2nc3n(c2-c2ccc(OC)cc2)CCS3(=O)=O)cc1`: the Change in [38] was -7%; in assay [4], 95%; in assay [6], -11%; in assay [5], -12%.
As for `Cl.Fc1ccc(-c2nc3n(c2-c2ccc(F)cc2)CCS3)cc1`, the Change was -9% in [18]; -39% in assay [19]; 79% in [20]; 6% in [39]; -49% in assay [21]; -36% in [22].
With `c1ccc(-c2nc3n(c2-c2ccccc2)CCS3)cc1`, the Change in assay [18] is reported as -9%; in [19], -12%; in [39] it was -7%; in assay [21], -4%; in assay [22], -4%.
As to `FC(F)(F)c1ccc(-c2nc3n(c2-c2ccc(C(F)(F)F)cc2)CCS3)cc1`, the Change in assay [19] amounted to 0%; in assay [20] it was 89%; in assay [39] it was 4%; in assay [21], 1%; in assay [22], 12%.
In the case of `COc1cccc(-c2nc3n(c2-c2cccc(OC)c2)CCS3)c1`, the Change in [19] is 0%; in assay [20] it was 166%; in assay [39], -3%; in assay [21], -16%; in assay [22] it was -4%.

These data come from ChEMBL document CHEMBL1123024, “5,6-Diaryl-2,3-dihydroimidazo[2,1-b]thiazoles: a new class of immunoregulatory antiinflammatory agents” (1985).
